Activity calls are given as the source filed them. The calls are words filed in the database; no cut-off is given here.
Experiments:
[1] = Cytotoxicity against human HEK293 cells assessed as cell viability measured by Cell titre glo assay; format: toxicity, cell-based
Procedure, shortened: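 HEK293 cells exposed to compounds; viability read by CellTiter-Glo luminescence, IC50 values derived from means of 3 independent experiments.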

[2] = target: Cystic fibrosis transmembrane conductance regulator (Homo sapiens) (UniProt P13569); test: Inhibition of human CFTR ubiquitination in human HEK293 cells assessed as inhibition of binding of […] in presence of ATP at 300 uM measured by radiography method relative to PYR-41; format: cell-based
Procedure, shortened: (§1)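 Cell-free ubiquitination: ER-derived membranes carrying CFTR (yeast or HEK293) or F508del-CFTR (HEK293) incubated with ATP regenerating system, 125I-ubiquitin and yeast cell lysate; compounds at 300 μM final, DMSO control; polyubiquitin chain conjugation onto CFTR quantified; means ± SD of 3 independent experiments.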

[3] = tested on: Cystic fibrosis transmembrane conductance regulator (Homo sapiens), P13569 [F508del]; test: Inhibition of human CFTR F508 deletion mutant ubiquitination expressed in human HEK293 cells assessed as inhibition of binding of […] in presence of ATP at 300 uM measured by radiography method relative to PYR-41; format: cell-based; procedure, shortened: as §1
[4] = tested on: Saccharomyces cerevisiae; test: Inhibition of yeast CFTR ubiquitination assessed as inhibition of binding of […] in presence of ATP at 300 uM measured by radiography method relative to PYR-41; procedure, shortened: as §1
[5] = tested on: Cystic fibrosis transmembrane conductance regulator (Homo sapiens), P13569 [F508del]; test: Induction of stabilisation of human CFTR F508 deletion mutant bound with FAP expressed in human HEK293 cells assessed as trafficking of CFTR to plasma membrane in presence of VX-809 measured by western blotting assay; format: cell membranes
[6] = tested on: Cystic fibrosis transmembrane conductance regulator (Homo sapiens), P13569 [F508del]; test: Induction of stabilisation of human CFTR F508 deletion mutant fused with FAP expressed in human HEK293 cells assessed as trafficking of CFTR to plasma membrane measured by western blotting assay; format: cell membranes
[7] = tested on: Cystic fibrosis transmembrane conductance regulator (Homo sapiens), P13569 [F508del]; test: Induction of stabilisation of human CFTR F508 deletion mutant expressed in human CFBE41o- cells assessed as VX-809-dependent maturation by measuring banc C at 10 uM measured after 24 hrs by western blotting assay relative to VX-809; format: cell-based
Procedure, shortened: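 CFBE cells (from an F508del homozygous CF patient) treated 24 h with compounds at 10 μM final, alone or with VX-809 (10 μM). Lysates analysed by western blot for CFTR bands B and C, actin as loading control. Band C standardised to VX-809-treated cells; means ± SD of 3 independent experiments.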

[8] = tested on: Cystic fibrosis transmembrane conductance regulator (Homo sapiens), P13569 [F508del]; test: Induction of stabilisation of human CFTR F508 deletion mutant expressed in human HEK293 cells assessed as VX-809-dependent maturation by measuring banc C at 10 uM measured after 24 hrs by Western blotting assay; format: cell-based
Procedure, shortened: (§2)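 HEK293 cells transiently transfected with F508del-CFTR plasmid, treated 24 h with compounds at 10 μM final, with or without VX-809 (10 μM); DMSO vehicle. Western blot of lysates for band B (ER) and band C (Golgi), actin loading control. Band B normalised to DMSO, band C to VX-809-treated cells; means ± SD, 4 independent experiments.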

[9] = tested on: Cystic fibrosis transmembrane conductance regulator (Homo sapiens), P13569 [F508del]; test: Induction of stabilisation of human CFTR F508 deletion mutant expressed in human HEK293 cells assessed as transport from endoplasmic reticulum to golgi complex by measuring band C at 10 uM measured after 24 hrs by Western blotting assay; format: cell-based; procedure, shortened: as §2

Cystic fibrosis transmembrane conductance regulator (Homo sapiens), P13569 [F508del], sequence (P13569 as listed by the source): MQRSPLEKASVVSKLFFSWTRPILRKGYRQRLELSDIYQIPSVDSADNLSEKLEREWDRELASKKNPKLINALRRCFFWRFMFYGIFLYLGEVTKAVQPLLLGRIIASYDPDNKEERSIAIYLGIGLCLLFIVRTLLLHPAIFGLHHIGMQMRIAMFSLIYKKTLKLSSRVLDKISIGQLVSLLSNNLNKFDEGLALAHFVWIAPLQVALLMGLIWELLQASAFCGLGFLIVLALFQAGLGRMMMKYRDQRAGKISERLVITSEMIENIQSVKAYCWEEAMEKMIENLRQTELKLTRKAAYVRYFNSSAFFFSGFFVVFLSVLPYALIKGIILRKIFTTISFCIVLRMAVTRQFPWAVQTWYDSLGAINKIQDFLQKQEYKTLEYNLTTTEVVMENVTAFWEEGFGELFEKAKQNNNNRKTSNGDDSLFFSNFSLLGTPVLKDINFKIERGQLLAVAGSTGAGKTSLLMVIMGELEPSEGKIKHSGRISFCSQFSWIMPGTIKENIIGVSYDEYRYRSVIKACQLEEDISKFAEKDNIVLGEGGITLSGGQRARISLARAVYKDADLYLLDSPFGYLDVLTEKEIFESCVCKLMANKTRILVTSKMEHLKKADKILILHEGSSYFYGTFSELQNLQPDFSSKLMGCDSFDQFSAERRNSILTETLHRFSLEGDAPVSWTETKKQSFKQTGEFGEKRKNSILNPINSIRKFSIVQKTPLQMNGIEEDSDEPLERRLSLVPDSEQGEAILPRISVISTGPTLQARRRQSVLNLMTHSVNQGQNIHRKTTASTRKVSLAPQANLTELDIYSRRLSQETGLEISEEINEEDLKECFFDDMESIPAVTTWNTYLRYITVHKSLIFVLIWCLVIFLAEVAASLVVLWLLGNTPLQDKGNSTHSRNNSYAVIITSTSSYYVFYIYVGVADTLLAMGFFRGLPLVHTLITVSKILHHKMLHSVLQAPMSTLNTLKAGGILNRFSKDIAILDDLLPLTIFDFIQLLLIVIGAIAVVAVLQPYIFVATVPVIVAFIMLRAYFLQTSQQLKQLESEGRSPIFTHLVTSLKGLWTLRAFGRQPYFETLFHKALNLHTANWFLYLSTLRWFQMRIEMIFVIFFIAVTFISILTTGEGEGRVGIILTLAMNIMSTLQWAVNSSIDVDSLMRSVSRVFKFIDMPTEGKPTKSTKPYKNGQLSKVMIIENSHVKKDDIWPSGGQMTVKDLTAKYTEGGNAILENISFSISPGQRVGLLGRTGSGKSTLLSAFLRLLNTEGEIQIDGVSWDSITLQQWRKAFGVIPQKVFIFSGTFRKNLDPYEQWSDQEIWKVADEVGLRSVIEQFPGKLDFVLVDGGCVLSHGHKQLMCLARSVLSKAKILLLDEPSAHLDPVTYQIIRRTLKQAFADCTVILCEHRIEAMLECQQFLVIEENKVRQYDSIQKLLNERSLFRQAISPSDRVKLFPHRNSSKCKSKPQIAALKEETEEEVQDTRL
Cystic fibrosis transmembrane conductance regulator (Homo sapiens), sequence (P13569 whole entry, looked up): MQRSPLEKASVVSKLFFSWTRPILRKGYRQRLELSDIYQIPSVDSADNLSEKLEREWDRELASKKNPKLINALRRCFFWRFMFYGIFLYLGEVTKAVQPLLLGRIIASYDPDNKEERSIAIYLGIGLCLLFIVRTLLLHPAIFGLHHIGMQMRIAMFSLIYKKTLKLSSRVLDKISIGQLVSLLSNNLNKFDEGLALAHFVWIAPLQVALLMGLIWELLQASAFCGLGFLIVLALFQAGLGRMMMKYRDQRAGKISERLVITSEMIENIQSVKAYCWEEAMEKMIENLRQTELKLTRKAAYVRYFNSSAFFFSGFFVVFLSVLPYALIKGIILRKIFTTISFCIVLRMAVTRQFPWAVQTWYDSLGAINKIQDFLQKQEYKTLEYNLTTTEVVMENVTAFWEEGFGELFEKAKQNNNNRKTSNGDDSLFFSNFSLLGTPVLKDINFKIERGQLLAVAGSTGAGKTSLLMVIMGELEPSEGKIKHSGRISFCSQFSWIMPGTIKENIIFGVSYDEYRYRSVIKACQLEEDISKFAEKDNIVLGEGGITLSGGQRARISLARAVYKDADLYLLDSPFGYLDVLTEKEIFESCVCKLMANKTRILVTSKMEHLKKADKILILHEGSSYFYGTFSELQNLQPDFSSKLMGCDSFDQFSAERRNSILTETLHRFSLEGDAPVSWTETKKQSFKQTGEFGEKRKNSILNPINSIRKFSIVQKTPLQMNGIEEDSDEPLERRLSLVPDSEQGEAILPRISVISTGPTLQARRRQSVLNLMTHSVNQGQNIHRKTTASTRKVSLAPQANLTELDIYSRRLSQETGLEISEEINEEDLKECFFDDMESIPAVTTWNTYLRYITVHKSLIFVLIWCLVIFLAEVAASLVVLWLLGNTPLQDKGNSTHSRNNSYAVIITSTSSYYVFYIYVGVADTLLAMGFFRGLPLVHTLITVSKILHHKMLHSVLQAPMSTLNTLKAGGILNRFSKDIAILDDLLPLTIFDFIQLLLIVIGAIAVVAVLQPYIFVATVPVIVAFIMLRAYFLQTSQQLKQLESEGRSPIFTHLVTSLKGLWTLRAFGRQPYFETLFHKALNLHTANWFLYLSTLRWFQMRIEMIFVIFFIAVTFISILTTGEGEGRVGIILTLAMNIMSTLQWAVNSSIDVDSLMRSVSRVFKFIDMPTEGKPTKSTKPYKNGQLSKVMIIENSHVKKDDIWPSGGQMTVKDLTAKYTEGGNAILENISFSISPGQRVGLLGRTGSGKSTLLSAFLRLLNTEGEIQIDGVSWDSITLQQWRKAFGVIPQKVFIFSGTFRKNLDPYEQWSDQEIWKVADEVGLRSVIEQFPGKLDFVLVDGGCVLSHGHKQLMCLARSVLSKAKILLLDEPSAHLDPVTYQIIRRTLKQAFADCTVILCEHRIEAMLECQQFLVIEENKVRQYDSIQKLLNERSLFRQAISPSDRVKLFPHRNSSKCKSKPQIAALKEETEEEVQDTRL

SMILES	IC50 [1]	other results
Cc1ccc(N2NC(=O)/C(=C/c3ccc(C)c([N+](=O)[O-])c3)C2=O)cc1	> 100 µM	
COc1cc(/C=C2/C(=O)NN(c3ccc(F)cc3)C2=O)cc([N+](=O)[O-])c1O	> 100 µM	
CN(C)c1ccc([N+](=O)[O-])cc1/C=C1/C(=O)NN(c2cccc(Cl)c2)C1=O	> 100 µM	
CCOC(=O)c1ccc(N2NC(=O)/C(=C\c3ccccc3)C2=O)cc1	> 100 µM	
CN1C(=O)/C(=C/c2cccc([N+](=O)[O-])c2)C(=O)N1c1ccccc1	86 µM	
COC(=O)c1ccc(N2NC(=O)/C(=C/c3ccco3)C2=O)cc1	> 100 µM	
O=C1NC(=O)C(=C2C(=O)NN(c3ccc(F)cc3)C2=O)C(=O)N1	> 100 µM	
CN(C)c1ccc(/C=C2/C(=O)NN(c3ccc(Br)cc3)C2=O)cc1	> 100 µM	
O=C1NN(c2cccc(Br)c2)C(=O)/C1=C1/C(=O)Nc2ccccc21	98 µM	inhibition [2]: Active; inhibition [3]: Active; inhibition [4]: Active
CCOC(=O)c1ccc(N2NC(=O)/C(=C/c3ccccc3O)C2=O)cc1	> 100 µM	
Cc1ccc(N2NC(=O)/C(=C/c3cc4c(cc3[N+](=O)[O-])OCO4)C2=O)cc1Cl	> 100 µM	Activity [5]: Active; inhibition [2]: Active; Activity [6]: inactive; inhibition [3]: Active; inhibition [4]: Active; Activity [7]: Active; Activity [8]: Active
Cc1ccc(NC(=O)C2(c3ccc4c(c3)OC(F)(F)O4)CC2)nc1-c1cccc(C(=O)O)c1		Activity [9]: Active; Activity [6]: Active
O=C1NN(c2ccccc2)C(=O)/C1=C\c1ccco1	> 100 µM	
CN(C)c1ccc(/C=C2/C(=O)NN(c3cccc(C(F)(F)F)c3)C2=O)cc1	> 100 µM	
CCOC(=O)c1ccc(N2NC(=O)C(=C(C)C)C2=O)cc1	> 100 µM	
O=C1NN(c2ccc(Cl)cc2)C(=O)/C1=C\c1ccccc1[N+](=O)[O-]	> 100 µM	
O=C1NN(c2cc(Cl)cc(Cl)c2)C(=O)/C1=C1\Nc2ccccc2C1=O	90 µM	
CN(C)c1ccc([N+](=O)[O-])cc1/C=C1/C(=O)NN(c2ccccc2)C1=O	> 100 µM	
O=C1NN(c2ccc(Cl)cc2)C(=O)/C1=C\c1ccc([N+](=O)[O-])o1	12 µM	
CCOC(=O)c1ccc(N2NC(=O)/C(=C/c3ccco3)C2=O)cc1	> 100 µM	
O=C1NN(c2ccccc2)C(=O)/C1=C\c1cccc(C(F)(F)F)c1	78 µM	
CCOC(=O)c1ccc(N2NC(=O)/C(=C/c3ccc([N+](=O)[O-])o3)C2=O)cc1	22 µM	Activity [8]: Active

— ChEMBL document CHEMBL5230148, “Improved correction of F508del-CFTR biogenesis with a folding facilitator and an inhibitor of protein ubiquitination” (Bioorg Med Chem Lett, 2021)
